# Experimental data from ChEMBL document CHEMBL1932985, “Identification of biaryl sulfone derivatives as antagonists of the histamine H₃ receptor: discovery of (R)-1-(2-(4'-(3-methoxypropylsulfonyl)biphenyl-4-yl)ethyl)-2-methylpyrrolidine (APD916)” (Bioorg Med Chem Lett, 2012).
# pIC50, pKi: −log10 of the molar value.
# Assays:
# Histamine H3 receptor = Histamine H3 receptor (Rattus norvegicus, UniProt Q9QYN8); assay: Displacement of N-[3H]-methylhistamine from histamine H3 receptor in rat cortex membranes; type: cell membranes, Membrane
# hERG (KCNH2) = hERG (KCNH2) (Homo sapiens, UniProt Q12809); assay: Inhibition of human ERG at 3 uM by patch-clamp assay
# [1] = biological target: Voltage-gated inwardly rectifying potassium channel KCNH2 (Homo sapiens, UniProt Q12809); assay: Inhibition of human ERG by patch-clamp assay
# Rattus norvegicus [2] = assay: Inhibition of RAMH-induced dipsogenia in po dosed Sprague-Dawley rat administered 30 mins prior to RAMH challenge measured up to 20 mins; type: functional; conditions: read-out: MED
# Outline: (§1)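 Rats given compound orally 0.5 h (or, for duration of action, at selected times up to 6 h) before RAMH 10 mg/kg SC; water consumed over 20 min measured. Screening doses 1 or 0.3 mg/kg PO, also 0.1 mg/kg; duration study at 0.6 mg/kg PO. MED = minimum dose fully inhibiting drinking; means ± SEM.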
# [3] = Tmax in Sprague-Dawley rat at 3 mg/kg, po and iv by LC-MS/MS analysis; type: ADME, organism-based; parameters: dose 3 mg/kg, route oral; conditions: in vivo
# Outline: (§2)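 Rats were given the compound both IV and PO in a routine PK study. Tmax came from the PO arm and Vss from the IV arm.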
# [4] = Cmax in Sprague-Dawley rat plasma at 3 mg/kg, po and iv by LC-MS/MS analysis; type: ADME, organism-based; parameters: dose 3 mg/kg, route oral
# Outline: (§3)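 Rat PK after IV and PO dosing; plasma Cmax, Tmax, IV half-life and Vss determined; oral bioavailability from AUCpo/AUCiv. Metabolite exposure determined after a 3 mg/kg PO parent dose.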
# [5] = Half life in Sprague-Dawley rat at 3 mg/kg, iv by LC-MS/MS analysis; type: ADME, organism-based; parameters: dose 3 mg/kg, route intravenous; conditions: in vivo; outline: as §3
# Rattus norvegicus [6] = assay: Volume of distribution at steady state in Sprague-Dawley rat at 3 mg/kg, po and iv by LC-MS/MS analysis; type: ADME, organism-based; parameters: dose 3 mg/kg, route oral; conditions: in vivo; outline: as §2
# [7] = Oral bioavailability in Sprague-Dawley rat at 3 mg/kg by LC-MS/MS analysis; type: ADME, organism-based; conditions: in vivo; outline: as §3
# [8] = Ratio of drug level in brain to plasma in Sprague-Dawley rat at 3 mg/kg, po and iv after 0.75 to 3 hrs by LC-MS/MS analysis; type: ADME, organism-based; parameters: dose 3 mg/kg, route oral; conditions: read-out: BPR
# Outline: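 Brain (µg/mg) and plasma (µg/mL) levels were measured after oral dosing, with three rats per time point. The b/p ratio was the mean of the nine individual ratios.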
# [9] = Plasma protein binding in rat; type: ADME, cell-free; conditions: read-out: PPB (converted)
# [10] = Plasma protein binding in human; type: ADME, cell-free; conditions: read-out: PPB (converted)
# [11] = Drug uptake in Sprague-Dawley rat brain at 0.3 mg/kg, po after 1 hr; type: ADME, organism-based; parameters: dose 0.3 mg/kg, route oral
# Outline: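 Whole-brain concentration measured 1 h after a 0.3 mg/kg oral dose in rat, the time coinciding with the drinking measurement; expressed […].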
# Rattus norvegicus [12] = assay: Inhibition of RAMH-induced dipsogenia in Sprague-Dawley rat at 0.6 mg/kg, po administered 6 hrs prior to RAMH challenge measured up to 20 mins; type: functional; outline: as §1
# [13] = Tmax in mouse at 3 mg/kg, po by LC-MS/MS analysis; type: ADME, organism-based; parameters: dose 3 mg/kg, route oral; conditions: in vivo
# [14] = Tmax in monkey at 3 mg/kg, po by LC-MS/MS analysis; type: ADME, organism-based, Macaca mulatta; parameters: dose 3 mg/kg, route oral; conditions: rhesus monkey, in vivo
# [15] = Tmax in dog at 3 mg/kg, po by LC-MS/MS analysis; type: ADME, organism-based, Canis lupus familiaris; parameters: dose 3 mg/kg, route oral; conditions: in vivo
# [16] = Cmax in mouse at 3 mg/kg, po by LC-MS/MS analysis; type: ADME, organism-based; parameters: dose 3 mg/kg, route oral; conditions: in vivo
# [17] = Cmax in monkey at 3 mg/kg, po by LC-MS/MS analysis; type: ADME, organism-based, Macaca mulatta; parameters: dose 3 mg/kg, route oral; conditions: rhesus monkey, in vivo
# [18] = Cmax in dog at 3 mg/kg, po by LC-MS/MS analysis; type: ADME, organism-based, Canis lupus familiaris; parameters: dose 3 mg/kg, route oral; conditions: in vivo
# [19] = Half life in mouse at 3 mg/kg, po by LC-MS/MS analysis; type: ADME, organism-based; parameters: dose 3 mg/kg, route oral; conditions: in vivo
# [20] = Half life in Sprague-Dawley rat at 3 mg/kg, po by LC-MS/MS analysis; type: ADME, organism-based; parameters: dose 3 mg/kg, route oral; conditions: in vivo
# [21] = Half life in monkey at 3 mg/kg, po by LC-MS/MS analysis; type: ADME, organism-based, Macaca mulatta; parameters: dose 3 mg/kg, route oral; conditions: rhesus monkey, in vivo
# [22] = Half life in dog at 3 mg/kg, po by LC-MS/MS analysis; type: ADME, organism-based, Canis lupus familiaris; parameters: dose 3 mg/kg, route oral; conditions: in vivo
# [23] = Oral bioavailability in monkey at 3 mg/kg by LC-MS/MS analysis; type: ADME, organism-based, Macaca mulatta; conditions: rhesus monkey, in vivo
# Sequence of hERG (KCNH2) (Q12809 whole entry): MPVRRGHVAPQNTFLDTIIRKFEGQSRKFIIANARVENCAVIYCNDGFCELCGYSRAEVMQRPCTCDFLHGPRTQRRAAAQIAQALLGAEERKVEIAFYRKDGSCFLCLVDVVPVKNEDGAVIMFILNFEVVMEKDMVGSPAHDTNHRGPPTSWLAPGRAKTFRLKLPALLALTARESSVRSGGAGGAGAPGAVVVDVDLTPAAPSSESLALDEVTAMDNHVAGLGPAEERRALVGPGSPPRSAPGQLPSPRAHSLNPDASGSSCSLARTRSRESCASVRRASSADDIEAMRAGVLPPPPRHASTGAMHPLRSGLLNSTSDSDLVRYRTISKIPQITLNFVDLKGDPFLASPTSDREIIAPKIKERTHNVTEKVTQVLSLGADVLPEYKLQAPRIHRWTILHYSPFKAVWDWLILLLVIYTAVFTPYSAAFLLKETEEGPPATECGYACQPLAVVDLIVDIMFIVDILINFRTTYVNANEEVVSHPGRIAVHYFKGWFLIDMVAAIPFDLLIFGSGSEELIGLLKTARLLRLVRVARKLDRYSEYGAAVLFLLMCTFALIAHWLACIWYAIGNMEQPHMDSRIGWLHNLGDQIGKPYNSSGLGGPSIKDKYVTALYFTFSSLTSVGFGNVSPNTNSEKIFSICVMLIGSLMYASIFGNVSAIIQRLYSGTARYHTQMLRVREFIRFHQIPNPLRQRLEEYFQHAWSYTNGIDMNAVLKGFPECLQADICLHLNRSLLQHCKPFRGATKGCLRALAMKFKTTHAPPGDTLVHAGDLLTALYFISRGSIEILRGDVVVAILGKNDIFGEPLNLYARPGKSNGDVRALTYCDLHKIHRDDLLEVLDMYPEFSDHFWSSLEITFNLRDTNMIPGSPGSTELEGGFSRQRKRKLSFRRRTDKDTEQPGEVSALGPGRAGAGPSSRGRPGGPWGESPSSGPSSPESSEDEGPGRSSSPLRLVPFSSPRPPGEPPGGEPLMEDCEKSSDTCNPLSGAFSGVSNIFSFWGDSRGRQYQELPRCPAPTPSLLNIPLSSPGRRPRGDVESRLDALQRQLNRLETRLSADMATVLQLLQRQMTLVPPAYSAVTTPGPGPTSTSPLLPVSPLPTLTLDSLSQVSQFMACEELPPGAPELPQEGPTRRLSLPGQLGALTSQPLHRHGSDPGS
# Sequence of Voltage-gated inwardly rectifying potassium channel KCNH2 (Q12809 whole entry): as above
# Sequence of Histamine H3 receptor (Q9QYN8 whole entry): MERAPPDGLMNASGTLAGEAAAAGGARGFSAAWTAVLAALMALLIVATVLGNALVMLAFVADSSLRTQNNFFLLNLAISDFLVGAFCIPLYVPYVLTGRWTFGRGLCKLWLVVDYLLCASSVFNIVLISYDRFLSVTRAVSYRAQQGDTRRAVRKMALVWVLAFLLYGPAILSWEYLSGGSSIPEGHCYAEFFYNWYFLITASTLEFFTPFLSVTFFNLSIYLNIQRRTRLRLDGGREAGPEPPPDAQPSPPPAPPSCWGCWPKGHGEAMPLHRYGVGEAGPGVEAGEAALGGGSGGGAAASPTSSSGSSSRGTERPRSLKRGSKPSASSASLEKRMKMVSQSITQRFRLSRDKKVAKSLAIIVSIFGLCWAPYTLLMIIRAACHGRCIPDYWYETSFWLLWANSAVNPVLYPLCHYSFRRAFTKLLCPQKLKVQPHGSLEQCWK
smiles,measurement,setting,value
COCCCS(=O)(=O)c1ccc(-c2ccc(CCN3CCC[C@H]3C)cc2)cc1,pKi,Histamine H3 receptor,9.15
same,inhibition at 3 µM,hERG (KCNH2),14%
same,pIC50,[1],4.96
same,minimal effective dose,Rattus norvegicus [2],0.3 mg/kg
same,Tmax,[3],0.5 h
same,Cmax,[4],104 ng/mL
same,half-life,[5],1.9 h
same,Vdss,Rattus norvegicus [6],7.5 L/kg
same,bioavailability,[7],27.3%
same,Kp,[8],3.3
same,fraction unbound,[9],0.26
same,fraction unbound,[10],0.26
same,concentration at 1 h,[11],17 ng/g
same,inhibition in vivo at 0.6 mg/kg,Rattus norvegicus [12],< 20%
same,Tmax,[13],1 h
same,Tmax,[14],2.3 h
same,Tmax,[15],0.8 h
same,Cmax,[16],80 ng/mL
same,Cmax,[17],550 ng/mL
same,Cmax,[18],600 ng/mL
same,half-life,[19],1.5 h
same,half-life,[20],1.9 h
same,half-life,[21],6.9 h
same,half-life,[22],5 h
same,bioavailability,[23],67.5%
